Laboratory results taken from ChEMBL document CHEMBL4364254 (J Med Chem, 2019).

Columns and labels:
Cytochrome P450 2B6 = Cytochrome P450 2B6 (Homo sapiens, UniProt P20813); test: Induction of CYP2B6 in human HepaRG cells at 10 uM measured after 24 hrs by qRT-PCR analysis relative to phenobarbital; format: ADME, cell-based; details: hepatocytes
Summary of the method: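 Cryopreserved HepaRG cells were plated on collagen I in Williams' E medium with GlutaMAX. On day 4 they were treated with 10 μM compound in serum-free induction medium for 24 h at 37 °C; the vehicle was 1% DMSO. Positive controls were omeprazole 50 μM (CYP1A2), phenobarbital 1 mM (CYP2B6) and rifampicin 10 μM (CYP3A4). mRNA was read by TaqMan qPCR with GAPDH as reference, using ΔΔCt, and expressed as % of the positive control.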

[1] = Half life in Sprague-Dawley rat plasma at 1 mg/kg, po by LC-MS/MS analysis; format: ADME, organism-based
Adenosine receptor A2a = Adenosine receptor A2a (Homo sapiens, UniProt P29274); test: Displacement of [3H]CGS21680 from recombinant human adenosine A2A receptor after 120 mins by scintillation counting analysis
[2] = biological target: Alpha-1A adrenergic receptor (Homo sapiens, UniProt P35348); test: Displacement of [3H]prazosin from recombinant human alpha 1A adrenoceptor after 60 mins by scintillation counting analysis
[3] = biological target: Alpha-2A adrenergic receptor (Homo sapiens, UniProt P08913); test: Displacement of [3H]RX 821002 from recombinant human alpha 2A adrenoceptor after 60 mins by scintillation counting analysis
Sequence of Alpha-2A adrenergic receptor (P08913 whole entry): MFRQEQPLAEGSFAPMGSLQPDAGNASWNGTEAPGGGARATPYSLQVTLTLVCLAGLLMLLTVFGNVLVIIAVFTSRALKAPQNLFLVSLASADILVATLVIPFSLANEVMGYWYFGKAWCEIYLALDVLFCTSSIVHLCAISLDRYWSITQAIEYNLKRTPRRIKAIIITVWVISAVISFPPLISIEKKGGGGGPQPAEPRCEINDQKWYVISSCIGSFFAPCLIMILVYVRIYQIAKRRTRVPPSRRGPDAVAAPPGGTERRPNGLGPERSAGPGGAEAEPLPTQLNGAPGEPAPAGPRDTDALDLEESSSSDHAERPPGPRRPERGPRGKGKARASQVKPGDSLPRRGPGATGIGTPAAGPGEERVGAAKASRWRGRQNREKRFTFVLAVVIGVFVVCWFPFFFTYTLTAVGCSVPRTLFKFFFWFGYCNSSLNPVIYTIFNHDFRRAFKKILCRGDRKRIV

[4] = biological target: Beta-1 adrenergic receptor (Homo sapiens, UniProt P08588); test: Displacement of [3H](-)CGP12177 from recombinant human beta1 adrenergic receptor after 60 mins by scintillation counting analysis
[5] = biological target: Cholecystokinin receptor type A (Homo sapiens, UniProt P32238); test: Displacement of [125I]CCK-8s from recombinant human CCK1 receptor after 60 mins by scintillation counting analysis
Endothelin-1 receptor = Endothelin-1 receptor (Homo sapiens, UniProt P25101); test: Displacement of [125I]endothelin-1 from recombinant human ETA receptor after 120 mins by scintillation counting analysis
[6] = biological target: Muscarinic acetylcholine receptor M2 (Homo sapiens, UniProt P08172); test: Displacement of [3H]AF-DX 384 from recombinant human M2 receptor after 60 mins by scintillation counting analysis
[7] = biological target: Muscarinic acetylcholine receptor M3 (Homo sapiens, UniProt P20309); test: Displacement of [3H]4-DAMP from recombinant human M3 receptor after 60 mins by scintillation counting analysis
Sequence of Muscarinic acetylcholine receptor M3 (P20309 whole entry): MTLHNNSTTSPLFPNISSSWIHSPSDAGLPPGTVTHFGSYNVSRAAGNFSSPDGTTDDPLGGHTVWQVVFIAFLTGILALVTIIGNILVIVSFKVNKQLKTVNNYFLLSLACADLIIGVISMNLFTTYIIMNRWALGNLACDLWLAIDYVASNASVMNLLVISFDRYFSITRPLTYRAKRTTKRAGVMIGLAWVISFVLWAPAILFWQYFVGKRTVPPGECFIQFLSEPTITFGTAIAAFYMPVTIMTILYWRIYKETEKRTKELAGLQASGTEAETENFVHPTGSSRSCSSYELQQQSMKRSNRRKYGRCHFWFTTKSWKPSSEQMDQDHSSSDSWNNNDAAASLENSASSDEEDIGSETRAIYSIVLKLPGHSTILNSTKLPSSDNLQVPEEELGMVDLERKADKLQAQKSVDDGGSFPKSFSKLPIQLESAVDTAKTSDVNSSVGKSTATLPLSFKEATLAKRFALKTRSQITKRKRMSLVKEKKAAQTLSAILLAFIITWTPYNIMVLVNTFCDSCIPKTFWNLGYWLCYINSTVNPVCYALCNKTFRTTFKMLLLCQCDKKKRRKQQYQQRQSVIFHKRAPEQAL

Mu-type opioid receptor = Mu-type opioid receptor (Homo sapiens, UniProt P35372); test: Displacement of [3H]DAMGO from recombinant human MOR after 120 mins by scintillation counting analysis
[8] = biological target: 5-hydroxytryptamine receptor 1A (Homo sapiens, UniProt P08908); test: Displacement of [3H]8-OH-DPAT from recombinant human 5HT1A after 60 mins by scintillation counting analysis
[9] = biological target: 5-hydroxytryptamine receptor 1B (Homo sapiens, UniProt P28222); test: Displacement of [3H]GR125743 from recombinant human 5HT1B after 60 mins by scintillation counting analysis
[10] = biological target: 5-hydroxytryptamine receptor 2A (Homo sapiens, UniProt P28223); test: Displacement of [125I](+/-)DOI from recombinant human 5HT2A receptor after 60 mins by scintillation counting analysis
[11] = biological target: 5-hydroxytryptamine receptor 2B (Homo sapiens, UniProt P41595); test: Displacement of [125I](+/-)DOI from recombinant human 5HT2B receptor after 60 mins by scintillation counting analysis
Sequence of 5-hydroxytryptamine receptor 2B (P41595 whole entry): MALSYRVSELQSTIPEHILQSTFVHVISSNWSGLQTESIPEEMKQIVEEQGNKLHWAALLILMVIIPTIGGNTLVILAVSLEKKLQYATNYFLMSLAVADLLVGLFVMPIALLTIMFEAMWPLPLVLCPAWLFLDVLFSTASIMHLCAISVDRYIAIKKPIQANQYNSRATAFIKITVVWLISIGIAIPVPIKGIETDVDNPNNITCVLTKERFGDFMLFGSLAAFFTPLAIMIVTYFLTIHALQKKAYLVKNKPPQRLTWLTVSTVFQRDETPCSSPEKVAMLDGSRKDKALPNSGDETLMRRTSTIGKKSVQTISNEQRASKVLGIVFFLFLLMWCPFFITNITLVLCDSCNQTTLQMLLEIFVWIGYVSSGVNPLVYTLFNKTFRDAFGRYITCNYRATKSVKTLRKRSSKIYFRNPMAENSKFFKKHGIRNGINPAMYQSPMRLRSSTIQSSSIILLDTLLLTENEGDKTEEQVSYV

Vasopressin V1a receptor = Vasopressin V1a receptor (Homo sapiens, UniProt P37288); test: Displacement of [3H]AVP from recombinant human V1A receptor after 60 mins by scintillation counting analysis
[12] = biological target: Sodium-dependent dopamine transporter (Homo sapiens, UniProt Q01959); test: Displacement of [3H]BTCP from recombinant human dopamine transporter after 120 mins by scintillation counting analysis
[13] = biological target: Sodium-dependent noradrenaline transporter (Homo sapiens, UniProt P23975); test: Displacement of [3H]nisoxetine from recombinant human norepinephrine transporter after 120 mins by scintillation counting analysis
[14] = biological target: Sodium-dependent serotonin transporter (Homo sapiens, UniProt P31645); test: Displacement of [3H]imipramine from recombinant human serotonin transporter after 120 mins by scintillation counting analysis
Sequence of Sodium-dependent serotonin transporter (P31645 whole entry): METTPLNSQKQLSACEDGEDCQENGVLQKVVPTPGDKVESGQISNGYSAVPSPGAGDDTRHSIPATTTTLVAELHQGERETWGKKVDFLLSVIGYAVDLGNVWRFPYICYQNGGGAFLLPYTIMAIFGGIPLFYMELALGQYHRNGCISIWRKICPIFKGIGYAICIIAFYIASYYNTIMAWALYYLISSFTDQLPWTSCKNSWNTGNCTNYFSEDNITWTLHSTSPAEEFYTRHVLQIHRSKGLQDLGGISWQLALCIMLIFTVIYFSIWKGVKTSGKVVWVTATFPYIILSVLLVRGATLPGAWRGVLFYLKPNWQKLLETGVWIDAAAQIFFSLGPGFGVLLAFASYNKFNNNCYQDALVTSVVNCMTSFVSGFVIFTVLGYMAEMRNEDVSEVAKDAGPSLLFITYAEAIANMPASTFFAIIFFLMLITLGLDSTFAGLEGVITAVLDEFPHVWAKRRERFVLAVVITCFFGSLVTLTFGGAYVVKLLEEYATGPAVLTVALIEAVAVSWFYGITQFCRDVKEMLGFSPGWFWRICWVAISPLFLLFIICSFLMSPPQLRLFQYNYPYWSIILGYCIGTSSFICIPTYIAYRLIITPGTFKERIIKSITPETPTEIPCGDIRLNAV

[15] = biological target: GABA-A receptor; anion channel; test: Displacement of [3H]flunitrazepam from rat brain GABAA ion channel after 60 mins by scintillation counting analysis
[16] = biological target: Neuronal acetylcholine receptor; alpha4/beta2 (Homo sapiens, UniProt P17787+P43681); test: Displacement of [3H]cytisine from recombinant human alpha4beta2 nAChR after 120 mins by scintillation counting analysis; format: protein-complex assay
Sequence of Neuronal acetylcholine receptor; alpha4/beta2 (P17787 whole entry): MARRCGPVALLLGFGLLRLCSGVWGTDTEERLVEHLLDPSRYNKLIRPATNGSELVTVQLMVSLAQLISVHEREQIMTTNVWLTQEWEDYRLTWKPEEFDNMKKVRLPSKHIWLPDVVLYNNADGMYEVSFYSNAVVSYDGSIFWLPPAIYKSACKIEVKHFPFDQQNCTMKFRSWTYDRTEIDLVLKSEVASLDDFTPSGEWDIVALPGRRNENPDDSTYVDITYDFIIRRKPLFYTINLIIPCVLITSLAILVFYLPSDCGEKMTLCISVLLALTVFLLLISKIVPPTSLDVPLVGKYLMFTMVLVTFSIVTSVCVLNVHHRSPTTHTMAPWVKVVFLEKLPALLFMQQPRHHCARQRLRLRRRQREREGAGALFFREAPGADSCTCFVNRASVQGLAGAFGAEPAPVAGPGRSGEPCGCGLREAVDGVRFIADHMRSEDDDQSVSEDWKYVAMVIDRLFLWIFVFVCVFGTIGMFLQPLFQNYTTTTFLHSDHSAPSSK
Sequence of Neuronal acetylcholine receptor; alpha4/beta2 (P43681 whole entry): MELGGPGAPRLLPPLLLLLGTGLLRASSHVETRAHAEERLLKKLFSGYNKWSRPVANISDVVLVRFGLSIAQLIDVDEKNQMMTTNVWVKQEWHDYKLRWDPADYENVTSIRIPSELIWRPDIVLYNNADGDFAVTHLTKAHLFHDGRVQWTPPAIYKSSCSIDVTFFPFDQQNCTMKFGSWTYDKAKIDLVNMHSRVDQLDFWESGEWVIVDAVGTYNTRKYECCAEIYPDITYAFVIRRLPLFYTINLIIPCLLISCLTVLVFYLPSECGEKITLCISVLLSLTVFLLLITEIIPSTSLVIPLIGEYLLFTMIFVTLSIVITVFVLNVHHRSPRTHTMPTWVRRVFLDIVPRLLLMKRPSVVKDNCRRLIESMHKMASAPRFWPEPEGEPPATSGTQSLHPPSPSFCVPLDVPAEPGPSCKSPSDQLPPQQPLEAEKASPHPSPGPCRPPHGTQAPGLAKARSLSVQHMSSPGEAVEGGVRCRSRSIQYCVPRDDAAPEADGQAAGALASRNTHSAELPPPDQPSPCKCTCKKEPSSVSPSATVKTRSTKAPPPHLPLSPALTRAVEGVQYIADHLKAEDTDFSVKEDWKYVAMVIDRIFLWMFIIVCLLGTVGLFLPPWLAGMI

[17] = biological target: 5-hydroxytryptamine receptor 3A (Homo sapiens, UniProt P46098); test: Displacement of [3H]BRL43694 from recombinant human 5HT3 receptor after 120 mins by scintillation counting analysis
Androgen receptor = Androgen receptor (Homo sapiens, UniProt P10275); test: Displacement of [3H]methyltrienolone from recombinant human AR after 1440 mins by scintillation counting analysis
Sequence of Androgen receptor (P10275 whole entry): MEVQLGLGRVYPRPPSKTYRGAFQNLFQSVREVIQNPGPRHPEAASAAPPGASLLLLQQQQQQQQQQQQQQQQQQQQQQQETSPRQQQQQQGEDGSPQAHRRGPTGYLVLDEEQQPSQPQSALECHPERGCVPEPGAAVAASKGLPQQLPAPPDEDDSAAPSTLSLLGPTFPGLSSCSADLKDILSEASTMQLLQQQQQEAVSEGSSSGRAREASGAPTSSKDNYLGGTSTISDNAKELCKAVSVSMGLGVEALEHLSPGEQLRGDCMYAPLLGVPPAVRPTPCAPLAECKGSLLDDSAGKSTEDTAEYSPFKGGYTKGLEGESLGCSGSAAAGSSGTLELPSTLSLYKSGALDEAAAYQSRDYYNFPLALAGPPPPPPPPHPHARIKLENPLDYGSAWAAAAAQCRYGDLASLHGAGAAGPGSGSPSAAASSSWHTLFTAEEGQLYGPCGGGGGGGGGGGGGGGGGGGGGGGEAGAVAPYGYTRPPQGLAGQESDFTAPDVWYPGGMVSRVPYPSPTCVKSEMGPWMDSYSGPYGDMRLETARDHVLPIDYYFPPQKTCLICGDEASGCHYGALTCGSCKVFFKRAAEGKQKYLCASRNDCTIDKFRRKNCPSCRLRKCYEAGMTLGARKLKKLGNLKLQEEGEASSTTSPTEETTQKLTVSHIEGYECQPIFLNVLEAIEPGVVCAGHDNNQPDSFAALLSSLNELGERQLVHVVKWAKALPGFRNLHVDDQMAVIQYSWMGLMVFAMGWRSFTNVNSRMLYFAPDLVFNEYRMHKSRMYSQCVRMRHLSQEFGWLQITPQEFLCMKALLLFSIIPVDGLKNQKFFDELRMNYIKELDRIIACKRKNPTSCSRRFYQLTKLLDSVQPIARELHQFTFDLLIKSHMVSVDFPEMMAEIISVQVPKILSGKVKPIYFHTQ

Glucocorticoid receptor = Glucocorticoid receptor (Homo sapiens, UniProt P04150); test: Displacement of [3H]dexamethasone from recombinant human GR after 360 mins by scintillation counting analysis
Sequence of Glucocorticoid receptor (P04150 whole entry): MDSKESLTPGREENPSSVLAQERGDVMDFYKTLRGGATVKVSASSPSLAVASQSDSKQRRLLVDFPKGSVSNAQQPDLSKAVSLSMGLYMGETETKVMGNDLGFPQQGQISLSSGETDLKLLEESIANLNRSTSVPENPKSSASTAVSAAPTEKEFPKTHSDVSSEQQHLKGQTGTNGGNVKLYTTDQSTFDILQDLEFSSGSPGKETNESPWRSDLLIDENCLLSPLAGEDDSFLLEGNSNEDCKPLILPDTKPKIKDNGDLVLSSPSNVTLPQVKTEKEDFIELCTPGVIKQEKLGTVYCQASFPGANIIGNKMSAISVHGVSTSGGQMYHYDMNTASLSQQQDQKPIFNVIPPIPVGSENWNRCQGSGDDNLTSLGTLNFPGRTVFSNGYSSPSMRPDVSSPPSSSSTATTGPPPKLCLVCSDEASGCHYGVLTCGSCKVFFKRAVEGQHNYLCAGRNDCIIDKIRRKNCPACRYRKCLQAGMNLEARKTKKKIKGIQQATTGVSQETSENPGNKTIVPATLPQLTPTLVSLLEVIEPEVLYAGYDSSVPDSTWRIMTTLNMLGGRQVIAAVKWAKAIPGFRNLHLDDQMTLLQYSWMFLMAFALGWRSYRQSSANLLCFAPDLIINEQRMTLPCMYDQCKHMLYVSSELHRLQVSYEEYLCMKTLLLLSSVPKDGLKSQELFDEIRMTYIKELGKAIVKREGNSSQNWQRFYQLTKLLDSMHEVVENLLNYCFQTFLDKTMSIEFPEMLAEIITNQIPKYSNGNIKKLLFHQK

[18] = biological target: Tyrosine-protein kinase Lck (Homo sapiens, UniProt P06239); test: Activity at recombinant human LCK using Ulight-Poly GAT[EAY(1:1:1)]n as substrate measured after 10 mins by LANCE assay
[19] = biological target: Prostaglandin G/H synthase 1 (Homo sapiens, UniProt P23219); test: Activity at human recombinant COX1 using arachidonic acid as substrate measured after 3 mins by ADHP reagent based fluorescence assay
[20] = biological target: Prostaglandin G/H synthase 2 (Homo sapiens, UniProt P35354); test: Activity at human recombinant COX2 using arachidonic acid as substrate measured after 5 mins by ADHP reagent based fluorescence assay
Acetylcholinesterase = Acetylcholinesterase (Homo sapiens, UniProt P22303); test: Activity at human recombinant ACHE using acetylthiocholine as substrate measured after 30 mins by spectrophotometric assay
[21] = biological target: Amine oxidase [flavin-containing] A (Rattus norvegicus, UniProt P21396); test: Displacement of [3H]Ro41-1049 from rat brain MAOA after 60 mins by scintillation counting analysis

O=C(Nc1ccc(OC(F)F)nc1)NC1CCN(c2ncnc3c2nc(-c2ccccc2Cl)n3-c2ccc(Cl)cc2)CC1
9.9 h: half-life [1]
< 10%: Activity (Cytochrome P450 2B6)
> 10 µM: EC50 (Adenosine receptor A2a) | IC50 (Adenosine receptor A2a) | EC50 [2] | IC50 [2] | EC50 [3] | IC50 [3] | EC50 [4] | IC50 [4] | EC50 [5] | IC50 [5] | EC50 (Endothelin-1 receptor) | IC50 (Endothelin-1 receptor) | EC50 [6] | IC50 [6] | EC50 [7] | IC50 [7] | EC50 (Mu-type opioid receptor) | IC50 (Mu-type opioid receptor) | EC50 [8] | IC50 [8] | EC50 [9] | IC50 [9] | EC50 [10] | IC50 [10] | EC50 [11] | IC50 [11] | EC50 (Vasopressin V1a receptor) | IC50 (Vasopressin V1a receptor) | EC50 [12] | IC50 [12] | EC50 [13] | IC50 [13] | EC50 [14] | IC50 [14] | EC50 [15] | IC50 [15] | EC50 [16] | IC50 [16] | EC50 [17] | IC50 [17] | EC50 (Androgen receptor) | IC50 (Androgen receptor) | EC50 (Glucocorticoid receptor) | IC50 (Glucocorticoid receptor) | EC50 [18] | IC50 [18] | EC50 [19] | IC50 [19] | EC50 [20] | IC50 [20] | EC50 (Acetylcholinesterase) | IC50 (Acetylcholinesterase) | EC50 [21] | IC50 [21]
